Only some compounds are listed: those with a hit (about 3.5% of all), similar ones and a draw of the others.
MrgX1 antagonist: blocks BAM8-22 activation of human MrgX1 receptor. Q96LB2. MRGX1-HEK293 calcium flux, Fluo-4, BAM8-22 antagonism; hits give low values. B-score at 10 µM. 1.3% of 310,000 active. AID 588676;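 active = calcium-response B-score plate-corrected more than 3 library SD below zero, starting fluorescence within 5 deviations, no agonist response on first addition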;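 note: peak minus trough fluorescence over baseline after final BAM8-22 challenge near maximal dose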
Target sequence (Q96LB2 whole entry, looked up): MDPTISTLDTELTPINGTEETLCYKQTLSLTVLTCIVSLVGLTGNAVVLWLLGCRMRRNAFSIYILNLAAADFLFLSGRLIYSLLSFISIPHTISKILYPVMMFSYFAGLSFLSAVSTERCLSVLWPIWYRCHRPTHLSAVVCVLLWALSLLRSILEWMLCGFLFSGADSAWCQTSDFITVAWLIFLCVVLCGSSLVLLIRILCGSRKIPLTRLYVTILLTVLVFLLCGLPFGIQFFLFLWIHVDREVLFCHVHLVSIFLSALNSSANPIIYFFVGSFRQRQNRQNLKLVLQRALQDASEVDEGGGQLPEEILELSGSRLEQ
MrgX1 PAM: allosterically activates human MrgX1 receptor signaling; Q96LB2; MrgX1-HEK293, Fluo-4 calcium flux, FDSS; hits give high values; B-score at 10 µM; 0.63% of 310,000 active;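 active = plate-corrected calcium response at least 3 library SD above typical, normal starting fluorescence, not activating the receptor alone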;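 note: compound read alongside a low EC10 to EC30 dose of BAM8-22 agonist; peak minus trough fluorescence over baseline measured at the second addition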
RGS4 block: human RGS4 inhibition | P49798 | HEK293 M3R/RGS4 inducible, Fluo-4 calcium flux; hits give high values; triggered by carbachol at its EC20 | B-score at 10 µM | 0.45% of 310,000 active | AID 463165;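 active = B-score, a plate-corrected calcium signal, over three deviations above library mean, with baseline fluorescence within five deviations of library mean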;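 note: RGS4 expression induced by doxycycline in cells with stable M3 receptor; B-score is computed from the integrated fluorescence ratio over baseline after carbachol; higher B-score means a larger calcium signal and so more RGS4 inhibition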
Target sequence (P49798 whole entry, looked up): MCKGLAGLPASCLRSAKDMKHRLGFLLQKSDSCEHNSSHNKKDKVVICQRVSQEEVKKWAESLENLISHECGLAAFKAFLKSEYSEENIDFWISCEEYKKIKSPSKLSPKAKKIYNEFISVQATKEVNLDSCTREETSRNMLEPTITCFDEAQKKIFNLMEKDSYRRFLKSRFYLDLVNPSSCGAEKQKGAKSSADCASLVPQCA
MrgX1 ag: human MrgX1 receptor agonism, primary screen; MrgX1-HEK293 cells, Fluo-4 calcium fluorescence, agonist mode; hits give high values; B-score at 10 µM; 0.44% of 310,000 active; Q96LB2; AID 588627;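 active = calcium response B-score plate-corrected fluorescence ratio at least 3 library SD, with starting fluorescence B-score inside 5 SD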
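Assay system: MrgX1-expressing HEK293 cells / Amount: fifteen thousand cells per well / Doses: test compound in the initial addition of three / Timing: cells plated overnight, dye loaded 0.5 h 37 °C, 0.5 h room temperature / Technique: kinetic calcium dye fluorescence, Fluo-4 NW / Control set: positive and negative controls per plate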
RGS4 act: potentiators or activators of RGS4. 0.92% of 310,000 active. B-score at 10 µM. HEK293 M3R/inducible RGS4, carbachol calcium flux Fluo4; hits give low values;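 active = B-score of the integrated calcium signal more than 4 SD below the library mean, with starting fluorescence not abnormally high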;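 note: negative B-score means reduced calcium response which marks RGS4 activation or potentiation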
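test system = HEK293 cells with stable M3R and inducible RGS4 | schedule = recording 10 s baseline at 1 Hz, 100 s post-agonist | technique = Fluo4-AM (2 µM) calcium-flux fluorescence, kinetic read | measure = Agonist-evoked peak-minus-minimum fluorescence over baseline, integrated ratio, B score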
The depositor's hits bear a star; i = inactive; x = no result given.

SMILES | MrgX1 antagonist | MrgX1 PAM | RGS4 block | MrgX1 ag | RGS4 act
OCCC#Cc1c(-c2ccsc2)sc2ccccc12 | i | i | i | i | i
O=C1S/C(=C\c2ccc(N3CCOCC3)o2)C(=O)N1c1ccccc1 | i | i | i | i | -7.62*
COc1cc(C(c2c(O)nc(SC)[nH]c2=O)c2c(O)nc(SC)[nH]c2=O)cc(OC)c1OC | -4.68* | i | i | i | i
CCOC(=O)N1CCN(CCC(=O)Nc2cccc(C)c2)CC1 | i | i | i | i | i
Cc1nc2ccc3nc(NC(=O)c4ccc5c(c4)OCCO5)sc3c2s1 | i | i | i | i | i
COc1cc(CNCc2cccs2)ccc1OCc1ccccc1 | i | i | i | i | -7.09*
COc1ccc(Br)cc1S(=O)(=O)NCc1ccccc1 | -4.93* | i | i | i | i
Cc1ccc(NC(=O)c2cccc(NC(=O)/C=C/c3ccco3)c2)cc1C | i | i | i | i | -9.62*
CCOC(=O)CC1CCCCN1Cc1cn(C)nc1-c1ccc2c(c1)OCCO2 (centres undefined) | i | i | i | i | i
O=C(NCCOc1ccccc1)C(=O)c1c[nH]c2ccccc12 | i | i | i | i | i
Cc1ccc(C2Cc3cc(O)c(O)cc3CN2)cc1 (centres undefined) | i | i | i | i | i
CCc1cc[n+](-c2nc3ccccc3nc2[N-]S(=O)(=O)c2ccc(Br)s2)cc1 | -6.5* | i | i | i | i
O=C(Cc1ccc(Cl)cc1)Nc1ccc(CN2CCCCC2)cc1 | i | i | i | i | i
CC(=O)NC(Cc1cccc(C)c1)C(=O)NC1CCN(c2ncccc2[N+](=O)[O-])CC1 (centres undefined) | -4.68* | i | i | i | i
CC(=O)OCC1=C(C(=O)O)N2C(=O)C(NC(=O)c3ccc(F)cc3)C2SC1 (centres undefined) | i | i | i | i | i
CC1(C)CC(=O)C/C(=N/NC(=O)COc2ccc(Cl)cc2Cl)C1 | i | i | i | i | i
Cc1ccc(CN(Cc2cc3cccc(C)c3[nH]c2=O)C(=S)NCCCN(C)C)cc1 | i | 9.71* | i | i | i
Cc1cccc(N2CCN(C(=O)c3ccc(Cl)c(S(=O)(=O)N4CCc5ccccc5C4)c3)CC2)c1C | i | i | i | i | i
CCC(C)NC(=O)c1ccc(CN2CCc3ccccc3C2)cc1 (centres undefined) | i | i | i | i | -7.47*
C=C(C)CSc1nc2sc3c(c2c(=O)n1-c1ccc(C)cc1)CCN(C)C3 | x | x | i | x | -10.4*
CCOC(=O)c1sc2cc([N+](=O)[O-])cc(SCCO)c2c1N | i | i | i | i | i
OCCN(CC#CC(O)(c1ccccc1)C1CCCCC1)CCO (centres undefined) | i | i | i | i | i
COc1cccc2c1OCC(C(=O)Nc1nccs1)=C2 | i | i | i | 28* | i
COc1ccc(C(=O)C2CCCN(S(=O)(=O)C(C)C)C2)c(C)c1 (centres undefined) | i | i | i | i | -7.56*
COc1cccc(-n2nnnc2S(C)(=O)=O)c1 | i | i | i | 47.8* | i
SMILES | MrgX1 antagonist | MrgX1 PAM | RGS4 block | MrgX1 ag | RGS4 act
N#C/C(=C\c1cccs1)C(=O)Nc1ccccn1 | -4.93* | i | i | i | i
CCCc1sc(N/N=C/c2ccccn2)nc1-c1ccc(F)cc1 | i | i | 6.5* | i | i
CCn1c(CCC(=O)O)nc2cc(S(=O)(=O)N(C)C)ccc21 | i | i | i | i | i
CCOC(=O)c1cccc(N/C=C/C(=O)c2ccc(OC)c(OC)c2)c1 | i | i | i | i | -8.3*
C#CCOCCOCCOCCNc1nc(N2CCN(C(=O)[C@H](C)n3cc(CCCN=C(N)N)nn3)CC2)nc(N2CCN(C(=O)[C@H](C)n3cc(CCCN=C(N)N)nn3)CC2)n1 | i | 8.39* | i | i | i
Cc1ccc(S(=O)(=O)Nc2cccc(C(=O)NCC(c3ccccc3)N(C)C)c2)cc1F (centres undefined) | i | i | i | i | -7.49*
O=C1N=C(N2CCOCC2)S/C1=C/c1ccc(-c2ccccc2Cl)o1 | i | i | i | i | i
CCc1ccc2oc(-c3ccc(OC)cc3)cc(=Nc3c(C)n(C)n(-c4ccccc4)c3=O)c2c1 | i | i | i | i | -7.36*
COc1ccc(CNC(=O)CCC(=O)Nc2nnc(CC(C)C)s2)cc1 | i | i | i | i | i
CC(C)(C)c1ccc(C(=O)Nc2cnccn2)cc1 | i | i | i | i | i
Cc1ccc(COn2c(-c3ccc(Cl)cc3Cl)nc3ncccc32)cc1 | i | i | i | i | -8.65*
CCN(CC(=O)Nc1c(F)cccc1F)C(=O)Cc1csc(-c2ccc(OC)c(OC)c2)n1 | i | i | i | i | i
Cc1cc(C)c(C(=O)COC(=O)c2ccc([N+](=O)[O-])o2)cc1C | i | i | i | i | -7.55*
O=C(NNS(=O)(=O)c1ccc(F)cc1)C1CCN(Cc2cccc(F)c2)CC1 | i | i | i | i | -7.28*
CCCCn1c(N)c(N(CC(C)C)C(=O)c2ccc(OCC3CCCO3)cc2)c(=O)[nH]c1=O (centres undefined) | -6.2* | i | i | i | i
CN(CC(=O)Nc1ccc(N2CCOCC2)cc1)C(=O)c1cc(F)c(F)cc1Cl | i | i | i | i | i
CCN1C(=S)SC(=O)C1=C1C=C(C)N(CCO)C(C)=C1 | i | i | i | 38.3* | i
COCCn1c(C)cc(C(=O)COC(=O)c2ccc([N+](=O)[O-])o2)c1C | i | i | i | i | i
O=C(Cc1ccccc1)NN1CCCCC1 | i | i | i | i | i
CCOC(=O)CC1C(=O)NCCN1S(=O)(=O)c1ccc(F)cc1 (centres undefined) | i | i | i | i | i
O=Cc1cn(CCC(=O)O)nc1-c1cccc(Cl)c1 | i | i | i | i | i
Cc1ccc(-n2nc3ccc(NC(=O)/C=C/c4ccco4)cc3n2)cc1 | -6.28* | i | i | i | i
COC(=O)c1cc(OC)c(OC)cc1NC(=S)N1CCN(C)CC1 | i | i | i | i | i
CCCc1sc(N)nc1-c1ccc(Cl)cc1 | i | i | i | i | -7.4*
COc1ccc2c(c1)c1nc3ccccc3nc1n2Cc1ccc(OC(C)C)c(OC)c1 | -6.7* | i | i | i | i
